Series [1] has as its system HeLa. Kind of series: Cytotoxicity against human HeLa cells assessed as cell viability after 5 days by cell viability analyzer. The class given is functional, cell-based. The following applies: 120 h. In short, it runs like this:
(§1)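 Cells were grown in DMEM with 10% FBS, 4 mM glutamine, 1 mM sodium pyruvate, penicillin/streptomycin and amphotericin at 37 °C under 5% CO2, then seeded at 20,000 per well. They were exposed to five doses from 0.01 to 10 μM for 5 days, with DMSO vehicle as control. Viable cells were counted, and % viability was calculated as treated/vehicle. IC50 was taken from dose-response curves over three independent experiments.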

In series [2] the test system is MDA-MB-231. Kind of series: Cytotoxicity against human MDA-MB-231 cells assessed as cell viability after 5 days by cell viability analyzer. Type of series: functional, cell-based. The following applies: MDA-MB-231, 120 h. In short, it runs like this: as §1
The subject of another series is MCF10. Briefly: Cytotoxicity against human MCF10 cells at 1 to 10 uM. The class given is cell-based. The following applies: mcf10, 10 µM.
The test system of another series is MCF7. Briefly: Ratio of chlorambucil IC50 to compound IC50 for human MCF7 cells assessed as cell viability after 5 days by cell viability analyzer. Type of series: functional. In short, it runs like this:
(§2)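 Cells grown in DMEM with 10% FBS, 4 mM glutamine, 1 mM sodium pyruvate, penicillin/streptomycin and amphotericin at 37 °C under 5% CO2. They were seeded at 20,000 per well and exposed to test agents or chlorambucil at 5 doses (0.01–10 μM) for 5 days, with DMSO as vehicle. Viable cells were counted by analyzer and expressed as % of vehicle. IC50s for both agents came from dose-response curves over three independent experiments.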

The subject of series [3] is HeLa. Briefly: Ratio of chlorambucil IC50 to compound IC50 for human HeLa cells assessed as cell viability after 5 days by cell viability analyzer. Type of series: functional. In short, it runs like this: as §2
The subject of series [4] is MDA-MB-231. Kind of series: Ratio of chlorambucil IC50 to compound IC50 for human MDA-MB-231 cells assessed as cell viability after 5 days by cell viability analyzer. The class given is functional. In short, it runs like this: as §2

The record followed here is ChEMBL document CHEMBL3616423, “Design and synthesis of novel hydroxyanthraquinone nitrogen mustard derivatives as potential anticancer agents via a bioisostere approach” (Eur J Med Chem, 2015).

For `CCCC(c1cc(O)c2c(c1O)C(=O)c1ccccc1C2=O)N(CCCl)CCCl` (stereo not given), the results for the IC50 in the series on HeLa [1] and in the series with MDA-MB-231 [2] were 152 nM and 61.9 nM, respectively.
For `O=C1c2ccccc2C(=O)c2c(O)c(C(c3ccc(Cl)cc3)N(CCCl)CCCl)cc(O)c21` (stereo not given), the concentration for half-maximal inhibition (IC50) in the series on HeLa [1] was 185 nM; with MDA-MB-231 [2] it was 48 nM.
Regarding `COc1cc(C(c2ccccc2)N(CCCl)CCCl)c(O)c2c1C(=O)c1ccccc1C2=O` (stereo not given), the Activity entry in the series on MCF10 is “Toxic”. The IC50 came to 480 nM in the series with HeLa [1] and 278 nM in the series with MDA-MB-231 [2].
For the compound `O=C1c2ccccc2C(=O)c2c(O)c(C(c3ccc(Br)cc3)N(CCCl)CCCl)cc(O)c21` (stereo not given), the results for the 50% inhibitory concentration (IC50) in the series with HeLa [1] and with MDA-MB-231 [2] were 262 nM and 299 nM, respectively.
In the case of `O=C1c2ccccc2C(=O)c2c(O)c(C(c3ccccc3)N(CCCl)CCCl)cc(O)c21` (stereo not given), the Activity entry with MCF10 is recorded as “Toxic”. The IC50 with HeLa [1] was 339 nM; in the series on MDA-MB-231 [2], 137 nM.
In the case of `O=C1c2ccccc2C(=O)c2c(O)c(C(Cc3ccccc3)N(CCCl)CCCl)cc(O)c21` (stereo not given), the IC50 in the series with HeLa [1] turned out to be 665 nM; in the series on MDA-MB-231 [2], 51.1 nM.
On the same counts, the results for `O=C(O)CCCc1ccc(N(CCCl)CCCl)cc1` [CHLORAMBUCIL] are 943 nM and 520 nM.
For the compound `O=C1c2ccccc2C(=O)c2c(O)c(C(c3ccc(F)cc3)N(CCCl)CCCl)cc(O)c21` (stereo not given), in the series with MCF7, the “Ratio IC50” value stood at 100. In addition, in the series on MCF10, the Activity entry is reported as “Toxic”. Also, the figures for the concentration for half-maximal inhibition (IC50) with HeLa [1] and with MDA-MB-231 [2] were 249 nM and 80.7 nM, respectively.
Take `COc1ccccc1C(c1cc(O)c2c(c1O)C(=O)c1ccccc1C2=O)N(CCCl)CCCl` (stereo not given): the Activity result with MCF10 was “Toxic”. Besides, the IC50 with HeLa [1] came to 210 nM; in the series on MDA-MB-231 [2], 2.13 nM.
The corresponding values for `Cc1ccc(C(c2cc(O)c3c(c2O)C(=O)c2ccccc2C3=O)N(CCCl)CCCl)cc1C` (stereo not given) are “Toxic”, 234 nM and 389 nM.
Turning to `Cc1ccc(C(c2cc(O)c3c(c2O)C(=O)c2ccccc2C3=O)N(CCCl)CCCl)cc1` (stereo not given), in the series on HeLa [3], the “Ratio IC50” value amounted to 10. The half-maximal inhibitory concentration (IC50) stood at 93.8 nM with HeLa [1] and 22.5 nM with MDA-MB-231 [2].
For the compound `CC(C)C(c1cc(O)c2c(c1O)C(=O)c1ccccc1C2=O)N(CCCl)CCCl` (stereo not given), the Activity result in the series on MCF10 is recorded as “Toxic”. For the same compound, the values for the IC50 in the series on HeLa [1] and in the series with MDA-MB-231 [2] were 217 nM and 77.6 nM, respectively.
In the case of `O=C1c2cccc(O)c2C(=O)c2c1ccc(C(c1ccccc1)N(CCCl)CCCl)c2O` (stereo not given), the half-inhibitory concentration (IC50) in the series on HeLa [1] was determined as 308 nM; with MDA-MB-231 [2], 316 nM.
The corresponding values for `O=C1c2ccccc2C(=O)c2c(O)c(CN(CCCl)CCCl)cc(O)c21` are 139 nM and 211 nM.
The corresponding values for `CCC(c1cc(O)c2c(c1O)C(=O)c1ccccc1C2=O)N(CCCl)CCCl` (stereo not given) are 105 nM and 84.5 nM.
On the same counts, the results for `CC(C)CC(c1cc(O)c2c(c1O)C(=O)c1ccccc1C2=O)N(CCCl)CCCl` (stereo not given) are 392 nM and 14.6 nM.
For the compound `COc1cccc(C(c2cc(O)c3c(c2O)C(=O)c2ccccc2C3=O)N(CCCl)CCCl)c1` (stereo not given), the Activity result in the series with MCF10 is listed as “Toxic”. The figures for the IC50 in the series with HeLa [1] and with MDA-MB-231 [2] were 210 nM and 91.2 nM, respectively.
Consider `O=C1c2ccccc2C(=O)c2c(O)c(C(c3ccccc3F)N(CCCl)CCCl)cc(O)c21` (stereo not given), for which the “Ratio IC50” value in the series on MDA-MB-231 [4] came to 900. For the same compound, the Activity entry in the series with MCF10 is listed as “Toxic”. Moreover, the IC50 with HeLa [1] came out at 615 nM; with MDA-MB-231 [2], 0.59 nM.
For the compound `O=C1c2ccccc2C(=O)c2c(O)c(C(c3cccc(F)c3)N(CCCl)CCCl)cc(O)c21` (stereo not given), the Activity result in the series on MCF10 is recorded as “Toxic”. The IC50 was determined as 166 nM with HeLa [1] and 59.6 nM with MDA-MB-231 [2].
Regarding `CC(c1cc(O)c2c(c1O)C(=O)c1ccccc1C2=O)N(CCCl)CCCl` (stereo not given), the IC50 is 154 nM in the series on HeLa [1] and 1000 nM in the series on MDA-MB-231 [2].
As to `COc1ccc(C(c2cc(O)c3c(c2O)C(=O)c2ccccc2C3=O)N(CCCl)CCCl)cc1` (stereo not given), the Activity result in the series on MCF10 is given as “Toxic”. The IC50 in the series with HeLa [1] came out at 457 nM; with MDA-MB-231 [2], 12.9 nM.
